Holding throughout (assay type): tissue-based
Assay [1] addresses Prostaglandin F2-alpha receptor (Mus musculus) (UniProt P43117). Description: Antagonist activity at prostaglandin F2-alpha receptor in isolated Albino mouse ileum assessed as inhibition of acetylcholine-induced spasmogenic effect preincubated for 3 mins followed by acetylcholine challenge followed by compound washout. An outline of the steps:
(§1)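 Mouse ileum came from female albinos (20-25 g) killed by cervical dislocation and was held under 200 mg tension in 37 °C baths for isotonic recording, with 30-min equilibration. A control acetylcholine contraction was obtained, then three washes. Compound was in contact for 3 min before acetylcholine challenge and contraction recording. After 5 min there were three washes and the control response was redetermined.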

Assay [2] shares this target. Description: Antagonist activity at prostaglandin F2-alpha receptor in isolated Albino mouse ileum assessed as inhibition of PGF2alpha-induced spasmogenic effect at. A digest of the protocol:
(§2)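 This used female albino mouse ileum (20-25 g animals, killed by cervical dislocation), recorded isotonically under 200 mg tension at 37 °C after 30-min equilibration. A control PGF2α contraction was obtained and the bath washed three times. Compound was applied for 3 min before PGF2α challenge, and the contraction was recorded. Washing three times after 5 min was followed by a repeat PGF2α control response.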

Assay [3] has the same target. Kind of assay: Antagonist activity at prostaglandin F2-alpha receptor in isolated Albino mouse ileum assessed as inhibition of PGF2alpha-induced spasmogenic effect at 10^-4 M preincubated for 3 mins followed by PGF2alpha challenge relative to control. A digest of the protocol:
as §2

The target is the same in assay [4]. Kind of assay: Antagonist activity at prostaglandin F2-alpha receptor in isolated Albino mouse ileum assessed as inhibition of acetylcholine-induced spasmogenic effect at 10^-3 M preincubated for 3 mins followed by acetylcholine challenge relative to control. A digest of the protocol:
as §1

For assay [5] the target is unchanged. Kind of assay: Antagonist activity at prostaglandin F2-alpha receptor in isolated Albino mouse ileum assessed as inhibition of KCl-induced spasmogenic effect preincubated for 3 mins followed by KCl challenge followed by compound washout. An outline of the steps:
(§3)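 Ileum sections were taken from female albino mice (20-25 g) killed by cervical dislocation and mounted in 37 °C baths under 200 mg tension, with isotonic contraction recording after a 30-min equilibration. A control contraction to KCl (54 mM bath) was followed by three washes. Compound was left on the tissue for 3 min, then KCl was re-added and the contraction recorded. After 5 min the tissue was washed three times and the control response repeated.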

Assay [6] has the same target. Description: Antagonist activity at prostaglandin F2-alpha receptor in isolated Albino mouse ileum assessed as inhibition of PGF2alpha-induced spasmogenic effect at 10^-3 M preincubated for 3 mins followed by PGF2alpha challenge relative to control. A digest of the protocol: as §2
The target is the same in assay [7]. Kind of assay: Antagonist activity at prostaglandin F2-alpha receptor in isolated Albino mouse ileum assessed as inhibition of acetylcholine-induced spasmogenic effect at 10^-4 M preincubated for 3 mins followed by acetylcholine challenge relative to control. A digest of the protocol: as §1
Assay [8] shares this target. Kind of assay: Antagonist activity at prostaglandin F2-alpha receptor in isolated Albino mouse ileum assessed as inhibition of PGF2alpha-induced spasmogenic effect preincubated for 3 mins followed by PGF2alpha challenge followed by compound washout. An outline of the steps: as §2
For assay [9] the target is unchanged. Description: Antagonist activity at prostaglandin F2-alpha receptor in isolated Albino mouse ileum assessed as inhibition of acetylcholine-induced spasmogenic effect at. A digest of the protocol:
as §1

Assay [10] has the same target. Kind of assay: Antagonist activity at prostaglandin F2-alpha receptor in isolated Albino mouse ileum assessed as inhibition of KCl-induced spasmogenic effect at. A digest of the protocol: as §3
Assay [11] shares this target. Kind of assay: Antagonist activity at prostaglandin F2-alpha receptor in isolated Albino mouse ileum assessed as inhibition of KCl-induced spasmogenic effect at 10^-4 M preincubated for 3 mins followed by KCl challenge relative to control. An outline of the steps:
as §3

Assay [12] shares this target. Description: Antagonist activity at prostaglandin F2-alpha receptor in isolated Albino mouse ileum assessed as inhibition of KCl-induced spasmogenic effect at 10^-3 M preincubated for 3 mins followed by KCl challenge relative to control. An outline of the steps: as §3
Assay [13] shares this target. Kind of assay: Antagonist activity at prostaglandin F2-alpha receptor in isolated Albino mouse ileum assessed as inhibition of PGF2alpha-induced spasmogenic effect at 3X10'-5 M preincubated for 3 mins followed by PGF2alpha challenge relative to control. A digest of the protocol:
as §2

Assay [14] shares this target. Description: Antagonist activity at prostaglandin F2-alpha receptor in isolated Albino mouse ileum assessed as inhibition of PGF2alpha-induced spasmogenic effect at 5X10'-5 M preincubated for 3 mins followed by PGF2alpha challenge relative to control. A digest of the protocol:
as §2

Assay [15] shares this target. Kind of assay: Antagonist activity at prostaglandin F2-alpha receptor in isolated Albino mouse ileum assessed as inhibition of acetylcholine-induced spasmogenic effect at 3X10'-5 M preincubated for 3 mins followed by acetylcholine challenge relative to control. An outline of the steps: as §1
For assay [16] the target is unchanged. Description: Antagonist activity at prostaglandin F2-alpha receptor in isolated Albino mouse ileum assessed as inhibition of acetylcholine-induced spasmogenic effect at 5X10'-5 M preincubated for 3 mins followed by acetylcholine challenge relative to control. A digest of the protocol: as §1
Assay [17] shares this target. Description: Antagonist activity at prostaglandin F2-alpha receptor in isolated Albino mouse ileum assessed as inhibition of KCl-induced spasmogenic effect at 3X10'-5 M preincubated for 3 mins followed by KCl challenge relative to control. A digest of the protocol: as §3
Assay [18] has the same target. Description: Antagonist activity at prostaglandin F2-alpha receptor in isolated Albino mouse ileum assessed as inhibition of KCl-induced spasmogenic effect at 5X10'-5 M preincubated for 3 mins followed by KCl challenge relative to control. A digest of the protocol:
as §3

The structures appear in SMILES notation. Activity calls are given as the source filed them. The calls are words filed in the database; no cut-off is given here. Where only a bound is given, the exact number is not on record here.

Prostaglandin F2-alpha receptor (Mus musculus), sequence (P43117 whole entry): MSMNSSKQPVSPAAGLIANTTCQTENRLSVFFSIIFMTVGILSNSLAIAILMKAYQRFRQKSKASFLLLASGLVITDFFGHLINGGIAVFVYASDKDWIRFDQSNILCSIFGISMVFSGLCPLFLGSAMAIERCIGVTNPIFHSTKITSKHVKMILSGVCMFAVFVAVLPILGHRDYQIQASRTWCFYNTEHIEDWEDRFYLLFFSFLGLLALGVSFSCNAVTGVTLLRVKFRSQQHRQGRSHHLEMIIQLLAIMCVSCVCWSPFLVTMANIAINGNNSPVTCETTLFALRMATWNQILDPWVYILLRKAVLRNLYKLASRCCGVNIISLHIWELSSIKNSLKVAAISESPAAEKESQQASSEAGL

Broadly, the inhibition is how much of the control response was suppressed. Take `CCCC1(CCC(=O)O)Cc2ccc(OC)cc2C1=O` (centres undefined): the inhibition result in [1], in [2], in assay [5], in assay [7], in assay [8] and in [9] was “inactive” each time. The inhibition entry in [10] and in [11] was “inactive” in each case. Besides, in [3], the inhibition is 20%. The inhibition result in [4], in [6] and in assay [12] was “Active” throughout.

Consider `CCCC1(CCC(=O)O)Cc2cc3c(cc2C1=O)OCO3` (centres undefined), for which the inhibition result in [1], in [2], in [5], in assay [7], in [8] and in assay [9] was “inactive” in each case. Also, the inhibition result in [10] and in [11] was “inactive” throughout. In addition, the inhibition in [3] was found to be 20%. The inhibition result in [4], in [6] and in [12] was “Active” in each case.

Consider `CCCC1(CCC(=O)O)Cc2cc(OCc3ccccc3)c(OCc3ccccc3)cc2C1=O` (centres undefined), for which the inhibition result in assay [1], in assay [5] and in assay [8] was “inactive” in each case. Besides, the inhibition entry in [2], in [3], in assay [4], in assay [6], in [9] and in [10] was “Active” each time. Also, in [12], the inhibition result was “Active”. The inhibition is 80% in assay [13]; 90% in assay [14]; 70% in assay [7]; less than 20% in assay [15]; 70% in assay [11]; 35% in assay [16]. The inhibition was determined as 40% in [17] and 50% in assay [18].

Regarding `CCCC1(CCC(=O)O)Cc2cc3c(cc2C1)OCO3`, the inhibition result in [1], in assay [2], in [5], in [7], in assay [8] and in assay [9] was “inactive” throughout. Further, the inhibition result in assay [10] and in assay [11] was “inactive” in each case. Besides, the inhibition in assay [3] was determined as 20%. The inhibition result in assay [4], in assay [6] and in assay [12] was “Active” each time.

These data come from ChEMBL document CHEMBL3244074, “2-Indanpropionic acids: structural leads for prostaglandin F2alpha antagonist development” (J Med Chem, 1979).
